Assay outcomes: PubChem, Broad Institute
Only some compounds are listed: those with a hit (about 3% of all), similar ones and a draw of the others.
Xi reactivation = activators of X-chromosome reactivation in mouse fibroblasts | hit rate 0.055% among 360,000 | AID 743238 | activation, % at 7.58 µM | XiGFP mouse fibroblasts, % GFP-positive cells imaging, 3 d; cells co-treated with 5-aza-dC sensitizer; scaled so ellipticine positive control = 100%;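 active = mean normalized replicate activation at least 10% and every replicate at or above 10%; inconclusive = only one of the two criteria met; inactive = mean below 10% and not all replicates reach 10%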;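 note: 0% = median of on-plate neutral control wells and 100% = ellipticine 6 µM median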
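material = 68-5-11 XiGFP fibroblast line | medium = DMEM plus 5-aza-dC sensitizer | schedule = 3 days compound exposure | benchmarks = positive control ellipticine, 6 µM final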
MITF TRPM1 HTS = increases MITF-driven TRPM1 promoter luciferase signal | SK-MEL-5 TRPM1-promoter luciferase, 24 h; % of positive control, neutral wells = 0 | activation, % at 12.5 µM | hit rate 0.75% among 300,000 | AID 588334;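 active = mean activation of at least 80% with every replicate also reaching 80%; inconclusive = mean reaches 80% but some replicate falls short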;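 note: 0% = neutral control wells and 100% = parthenolide positive control wells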
NSD2 inh = blocks human histone methyltransferase NSD2; O96028; NSD2 peptide methylation, AlphaScreen, 120 min; inhibition, % at 12.5 µM; hit rate 0.54% among 310,000; in the data active = inhibition above about 50%
esBAF inh = SWI/SNF esBAF complex inhibition | reporter increase, % at 12.5 µM | AID 602393 | mouse ES cells, Bmi1-luciferase knock-in reporter, 24 h; 100% = twice the neutral-well signal | hit rate 2% among 350,000; in the data active = activation above about 40%; inconclusive = no clear call, values can overlap the other calls;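 note: 0% = median of the plate's neutral control wells and 100% = double that signal; a rise in the Bmi1 reporter signal indicates esBAF inhibition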
Wnt bcat act = Wnt/beta-catenin pathway activation | Wnt/beta-catenin reporter cell assay, activator, plate reader | activation, % at 9.35 µM | hit rate 1.2% among 300,000; in the data active = activation above about 30%, passing the limit was not always enough; inconclusive = no clear call, values can overlap the other calls;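 note: 0% = neutral control wells and 100% = positive control wells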
Casp6 inh = blocks human caspase-6 cleavage activity. hit rate 0.53% among 350,000. purified caspase-6, Z-VEID-R110 cleavage fluorescence. AID 686996. inhibition, % at 12.5 µM. P55212;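 active = mean inhibition across replicates at least about 35%, with every replicate also reaching that limit, limit read from the data; inconclusive = only one of the two criteria met; inactive = neither criterion met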;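 note: 0% = median of neutral control wells and 100% = no fluorescence left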
* marks the source's active call; other numbers are inactive results; ? = inconclusive; . = no result shown.

SMILES	Xi reactivation	MITF TRPM1 HTS	NSD2 inh	esBAF inh	Wnt bcat act	Casp6 inh
OC(c1ccc(-c2ccccc2)cc1)c1ncc(-c2ccccc2F)[nH]1 (stereo not drawn)	0.0	.	3.0	-6.5	-0.7	1.3
Cc1ccccc1CSCC(=O)Nc1ccccc1F	0.3	.	-6.6	48.1*	8.3	-0.3
O=C(N/N=C/C=C/c1ccco1)c1ccccc1Cl	0.0	7.1	15.0	.	-0.7	49.4*
O=C(COC(=O)c1c(F)cccc1Cl)NC1CCCC1	-0.1	29.0	-1.3	49.6*	3.3	3.7
CCN(CC)CCCN1C(=O)c2oc3ccccc3c(=O)c2C1c1cccc(OC)c1OC (stereo not drawn)	.	-10.9	14.6	-4.4	.	.
COc1cccc(C(=O)Nc2cccc3ccccc23)c1OC	0.1	.	-6.9	16.9	1.5	-0.2
CO[C@@H]1CN(C)C(=O)c2ccc(NS(C)(=O)=O)cc2OC[C@@H](C)N(C(=O)C2CC2)C[C@@H]1C	0.0	.	.	9.3	.	-6.4
Cc1ccc(C(=O)Nc2cccc(C(=O)NC3CCCC3)c2)cc1	0.1	32.8	-2.1	49.8*	2.5	-1.7
COc1cc2cc(C(c3nnnn3C(C)(C)C)N3CCc4ccccc4C3)c(=O)[nH]c2cc1OC (stereo not drawn)	.	-14.0	-2.7	-1.7	34.4*	.
COc1ccc(NC(=O)c2ccc(Br)o2)cc1	0.0	78.4	.	.	?	1.6
Cc1ccc(-n2cc(-c3ccccc3)[nH]c2=O)cc1F	.	113.0*	-1.9	50.3*	-0.3	.
CC1=CCC(COC(=O)Nc2ccccc2)CC1 (stereo not drawn)	.	125.5*	1.1	84.1*	-2.2	.
Cc1cc(C)c(C(CC(=O)c2cccs2)C(C#N)C#N)c(C)c1 (stereo not drawn)	0.3	44.0	0.1	.	49.2*	1.3
COc1ccc(-c2csc(NC3OC(=O)c4c3ccc(OC)c4OC)n2)cc1OC (stereo not drawn)	0.0	.	8.7	.	6.2	-4.9
O=C1c2ccccc2-c2nc3ccccc3cc21	0.2	57.1	-2.7	10.9	58.8*	-1.4
Cc1cc(O)cc(O[C@H]2OC(CO)[C@H](O)[C@@H](O)[C@H]2O)c1 (stereo partly drawn)	0.1	-4.8	.	-6.2	-0.9	-0.9
CCOC(=O)c1ccc(NC(=O)C2C3CCCCC32)cc1 (stereo not drawn)	0.1	82.2*	1.8	?	2.7	-2.0
CC(=O)C(C)Oc1ccc2c3c(c(=O)oc2c1)CCCCC3 (stereo not drawn)	.	?	-1.7	65.8*	.	.
CN(C)/C=N/c1nc(-c2ccc3ccccc3c2)cs1	0.0	125.0*	-0.1	60.1	40.5*	-2.2
Cc1ccc(NC(=O)c2cc(-n3cnnc3)ccc2Cl)cc1	.	-5.5	-3.6	3.0	.	.
C=CCNC(=O)[C@H]1[C@@H]2C(=O)O[C@@H](c3ccccc3)[C@@H](c3ccccc3)N2[C@@H](c2ccc(OCCO)cc2)[C@]12C(=O)Nc1ccccc12	.	.	.	.	.	0.6
COc1cc(OC)c(C2CC(=O)N3CN(C)CSC3=C2C#N)cc1OC (stereo not drawn)	-0.3	.	.	0.3	-3.5	3.0
O=C(C[C@H]1C[C@@H]2c3cc(NC(=O)C4CCOCC4)ccc3O[C@@H]2[C@H](CO)O1)NCc1ccccc1F	0.1	.	.	-1.9	.	0.5
CCCc1cc(-c2n[nH]c(C(=O)OCC)c2-c2cscn2)c(O)cc1O	.	-6.1	6.0	-5.6	0.8	45.0*
COc1cc2cnc(-c3ccsc3)cc2cc1OC	-0.1	-14.8	.	11.0	-2.3	0.4
SMILES	Xi reactivation	MITF TRPM1 HTS	NSD2 inh	esBAF inh	Wnt bcat act	Casp6 inh
NC(=O)CSc1nc(N)c2c3c(sc2n1)CCCCC3	.	.	-2.1	55.2*	.	.
Fc1ccc(CNc2ccn3nc(-c4ccccc4)cc3n2)cc1	0.2	.	-1.8	63.9*	-1.8	-1.9
C/C(=C\C(=O)c1ccc(C)o1)Nc1ccc2c(c1)OCO2	.	79.1	11.0	65.6*	.	.
O=c1cc(-c2ccccc2)oc2cc(O)ccc12	.	87.6*	.	?	3.5	-4.4
Cc1cc(N2CCCCC2)nc(SCC(=O)c2ccccc2)n1	.	.	12.9	52.6*	?	.
C[C@@H]1CC=CC[C@@H](c2ccccc2)NC(=O)[C@H](Cc2ccccc2)N(C)C(=O)c2ccccc2O1 (mixture of isomers)	0.0	.	.	.	.	.
CCN(CC)c1ccc2nc3c4ccccc4c(=O)cc-3oc2c1	0.3	.	.	.	-0.2	10.0
O=C(O)c1cccc(N/N=C/c2ccc(OC(F)(F)F)cc2)c1	0.0	-73.5	0.6	-21.3	26.1	4.7
O=c1cc(-c2c(O)c3ccccc3n(Cc3ccccc3)c2=O)[nH][nH]1	0.1	11.6	0.2	-3.0	0.0	55.6*
COc1cccc(C=NN2CCCCCC2)c1OC	0.1	53.7	-2.4	45.0*	-3.0	-3.5
COc1cc(/C=N/Nc2ccccn2)ccc1O	.	28.9	-2.4	.	36.6*	-0.8
CC(=O)c1ccc(NC(=O)CSc2nccn2CCc2ccccc2)cc1	.	51.8	1.9	78.5*	25.0	.
N#Cc1c(SCC(=O)Nc2nc3ccccc3s2)sc2c(O)cc(=O)[nH]c12	0.0	-6.3	5.5	4.8	12.9	60.1*
Cn1cccc1/C=C1\SC(=O)N(c2ccccc2)C1=O	0.0	94.5*	-1.5	.	40.7*	.
COCc1cn(CC[C@H]2CC[C@H](NC(=O)Nc3ccc(Cl)cc3)[C@H](CO)O2)nn1	1.1	.	.	-4.0	.	2.6
Clc1ccc2c(c1)[C@H]1OCC[C@H]1[C@@H](c1ccco1)N2	0.4	48.0	.	48.4*	12.5	2.5
O=C(C[C@H]1CC[C@H]2[C@@H](COC[C@@H](O)CN2C(=O)c2ccccc2)O1)Nc1ccccc1	0.1	.	.	3.0	.	-2.4
COC(=O)[C@H]1[C@H](CO)[C@H]2Cn3c(ccc(C4=CCCC4)c3=O)[C@H]2N1CC1CCOCC1	-0.1	.	.	-4.2	.	-2.1
C[C@@H]1CN([C@@H](C)CO)C(=O)c2cccc(NC(=O)c3ccncc3)c2O[C@@H]1CN(C)Cc1ccc(C(=O)Nc2ccccc2N)cc1	-0.2	.	.	-20.0	.	-1.6
O=C(Nc1ccccc1)N1CC(=O)N2[C@H](C1)[C@H](c1ccc(-c3ccc(F)cc3)cc1)[C@@H]2CO	0.4	.	.	.	.	.
O=C(Nc1ccc(Cc2ccc(NC(=O)Nc3cccnc3)cc2)cc1)Nc1cccnc1	0.1	.	1.0	56.0*	-1.8	-1.4
Cc1ccc(-c2csc(NC(=O)CSc3nc(C)cs3)n2)cc1	.	45.9	0.5	45.1*	6.4	-3.3
CCOC(=O)N1CCN(c2ccc(C(=O)c3ccccc3)cc2F)CC1	.	17.7	-1.1	55.7*	.	6.1
Cc1ccc2nc(-c3ccc(NC(=O)CSc4nc(N)cc(=O)[nH]4)cc3)sc2c1	0.0	66.0	1.1	?	56.4*	-2.4
